Assays:
[1] = Inhibition of pseudotyped HIV/EBOV GP infected in human A549 cells assessed as reduction in virus entry measured after 48 hrs by luciferase reporter gene assay; assay type: cell-based, Ebolavirus; conditions: Orthoebolavirus, A549, 48 h
[2] = system: A549; experiment: Inhibition of pseudotyped HIV/EBOV GP infected in human A549 cells assessed as reduction in virus entry at 12.5 uM measured after 48 hrs by luciferase reporter gene assay relative to control; assay type: cell-based; conditions: Ebolavirus
How it was run: (§1)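 Low-passage A549 cells are infected with HIV-based pseudovirions carrying EBOV or MARV GP and a luciferase reporter, with or without compound at 12.5 μM. […] Toremifene is the positive control.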

[3] = Inhibition of pseudotyped HIV/MARV GP infected in human A549 cells assessed as reduction in virus entry measured after 48 hrs by luciferase reporter gene assay; assay type: cell-based, Marburgvirus; conditions: Orthomarburgvirus, A549, 48 h
[4] = system: A549; experiment: Inhibition of pseudotyped HIV/MARV GP infected in human A549 cells assessed as reduction in virus entry at 12.5 uM measured after 48 hrs by luciferase reporter gene assay relative to control; assay type: cell-based; conditions: Marburgvirus; how it was run: as §1
[5] = Selectivity index, ratio of CC50 for human A549 cells to EC50 for HIV/EBOV-GP infected in human A549 cells; assay type: toxicity, cell-based; conditions: read-out: Ratio CC50/EC50
How it was run: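 Ratio CC50/EC50. CC50 is A549 cytotoxicity by CellTiter 96 aqueous nonradioactive cell proliferation assay.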

[6] = system: Zaire ebolavirus; experiment: Antiviral activity against Ebola virus 1976 Mayinga infected in human HeLa cells pretreated for 1 hr followed by virus infection measured after 24 hrs by Hoechst staining-based immunofluorescence assay; assay type: functional, organism-based
[7] = system: Marburgvirus; experiment: Antiviral activity against Marburg virus Lake Victoria, 2005 Angola infected in human HeLa cells pretreated for 1 hr followed by virus infection measured after 24 hrs by Hoechst staining-based immunofluorescence assay; assay type: functional, organism-based, Lake Victoria marburgvirus; conditions: Orthomarburgvirus, Angola2005, HeLa
[8] = Selectivity index, ratio of CC50 for human HeLa cells to EC50 for Ebola virus 1976 Mayinga in human HeLa cells; assay type: toxicity, cell-based; conditions: read-out: Ratio CC50/EC50
[9] = Metabolic stability in human pooled plasma assessed as parent compound remaining at 20 uM after 60 mins by HPLC analysis; assay type: ADME, cell-free; conditions: read-out: Stability
How it was run: (§2)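 Stability is reported as % of compound remaining after 60 min incubation in plasma or liver microsomes, relative to t0.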

[10] = Metabolic stability in Sprague-Dawley rat pooled plasma assessed as parent compound remaining at 20 uM after 60 mins by HPLC analysis; assay type: ADME, cell-free; conditions: read-out: Stability; how it was run: as §2
[11] = Metabolic stability in human liver microsomes assessed as parent compound remaining after 60 mins in presence of NADPH by HPLC analysis; assay type: ADME, Microsome; conditions: read-out: Stability; how it was run: as §2
[12] = Metabolic stability in Fischer F344 rat liver microsomes assessed as parent compound remaining after 60 mins in presence of NADPH by HPLC analysis; assay type: ADME, Microsome; conditions: read-out: Stability; how it was run: as §2
[13] = molecular target: T1, Cytochrome P450 3A4 (Homo sapiens, UniProt P08684); experiment: Inhibition of recombinant human CYP3A4 expressed in baculovirus infected insect cell microsomes using fluorescent substrate in presence of NADPH by fluorescence assay; assay type: ADME
T1 sequence (P08684 whole entry): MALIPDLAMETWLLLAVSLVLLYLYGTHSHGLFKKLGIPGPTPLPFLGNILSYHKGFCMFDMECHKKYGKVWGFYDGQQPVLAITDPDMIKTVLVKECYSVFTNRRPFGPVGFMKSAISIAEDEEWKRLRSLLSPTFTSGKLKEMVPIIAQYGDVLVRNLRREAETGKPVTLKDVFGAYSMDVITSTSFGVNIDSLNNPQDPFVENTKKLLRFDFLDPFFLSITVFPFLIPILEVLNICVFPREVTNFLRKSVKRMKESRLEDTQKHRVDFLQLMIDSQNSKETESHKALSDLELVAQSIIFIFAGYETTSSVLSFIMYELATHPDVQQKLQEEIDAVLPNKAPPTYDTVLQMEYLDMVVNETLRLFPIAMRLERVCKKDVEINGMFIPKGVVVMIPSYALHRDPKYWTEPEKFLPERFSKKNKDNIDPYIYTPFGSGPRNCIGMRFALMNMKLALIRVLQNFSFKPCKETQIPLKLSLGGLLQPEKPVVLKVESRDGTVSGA
How it was run: (§3)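 CYP3A4 inhibition IC50 is determined with 10 μM quinidine as positive inhibitor control, from three replicates; errors are estimated <10%.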

[14] = molecular target: T2, Cytochrome P450 2C9 (Homo sapiens, UniProt P11712); experiment: Inhibition of recombinant human CYP2C9 expressed in baculovirus infected insect cell microsomes using fluorescent substrate in presence of NADPH by fluorescence assay; assay type: ADME
T2 sequence (P11712 whole entry): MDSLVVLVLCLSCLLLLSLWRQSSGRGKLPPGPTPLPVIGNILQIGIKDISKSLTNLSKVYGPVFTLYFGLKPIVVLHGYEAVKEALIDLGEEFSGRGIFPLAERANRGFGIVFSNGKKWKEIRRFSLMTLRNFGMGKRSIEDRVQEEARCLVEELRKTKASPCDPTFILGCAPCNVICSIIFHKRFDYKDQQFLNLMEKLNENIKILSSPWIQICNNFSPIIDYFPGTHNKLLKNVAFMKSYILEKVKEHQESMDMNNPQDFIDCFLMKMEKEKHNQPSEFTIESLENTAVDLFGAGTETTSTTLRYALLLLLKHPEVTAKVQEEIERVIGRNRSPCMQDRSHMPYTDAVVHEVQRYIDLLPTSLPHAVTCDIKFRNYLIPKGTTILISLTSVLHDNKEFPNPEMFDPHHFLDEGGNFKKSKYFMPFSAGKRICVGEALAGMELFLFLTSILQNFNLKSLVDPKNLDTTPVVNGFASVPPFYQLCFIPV
How it was run: (§4)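 CYP2C9 inhibition IC50 is determined with 30 μM sulfaphenazole as positive inhibitor control, from three replicates; errors are estimated <10%.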

[15] = molecular target: T1, Cytochrome P450 3A4; experiment: Inhibition of recombinant human CYP3A4 expressed in baculovirus infected insect cell microsomes using vivid DBOMF as substrate preincubated for 10 mins followed by substrate addition and measured after 25 mins in presence of […] by fluorescence assay; assay type: ADME; how it was run: as §3
[16] = molecular target: T2, Cytochrome P450 2C9; experiment: Inhibition of recombinant human CYP2C9 expressed in baculovirus infected insect cell microsomes using vivid BOMF as substrate preincubated for 10 mins followed by substrate addition and measured after 25 mins in presence of […] by fluorescence assay; assay type: ADME; how it was run: as §4
[17] = system: Zaire ebolavirus; experiment: Antiviral activity against Ebola virus 1976 Mayinga infected in African green monkey Vero cells pretreated for 1 hr followed by virus infection measured after 24 hrs by Hoechst staining-based immunofluorescence assay; assay type: functional, organism-based
[18] = Selectivity index, ratio of CC50 for African green monkey Vero cells to EC50 for Ebola virus 1976 Mayinga infected in African green monkey Vero cells; assay type: toxicity; conditions: read-out: Ratio CC50/EC50
[19] = system: Zaire ebolavirus; experiment: Antiviral activity against Ebola virus 1976 Mayinga infected in African green monkey Vero cells; assay type: functional, organism-based
[20] = system: Marburgvirus; experiment: Antiviral activity against Marburg virus Lake Victoria, 2005 Angola infected in African green monkey Vero cells; assay type: functional, organism-based, Lake Victoria marburgvirus; conditions: Orthomarburgvirus, Angola2005, Vero

SMILES | EC50 [1] | inhibition [2] | EC50 [3] | inhibition [4] | selectivity ratio [5] | EC50 [6] | EC50 [7] | selectivity ratio [8] | remaining at 1 h, 20 µM [9] | remaining at 1 h, 20 µM [10] | remaining at 1 h [11] | remaining at 1 h [12] | IC50 [13] | IC50 [14] | IC50 [15] | IC50 [16] | EC50 [17] | selectivity ratio [18] | EC50 [19] | EC50 [20]
O=C(c1ccc(CN2CCCCC2)cc1)N1CCc2ccc(C(F)(F)F)cc21 | 1680 nM | 83.7% | 1460 nM | 59.2% | 38 | 3220 nM | 8170 nM | 39 | 85% | 0% | 31% | 0% |  |  |  |  |  |  |  | 
O=C(Nc1ccc(C23CC4CC(CC(C4)C2)C3)cc1)c1ccc(CN2CCOCC2)cc1 | 18 nM | 99% | 2790 nM | 72.5% | 5440 | 830 nM | 520 nM | 134 | 86% | 86% | 34% | 57% | > 100000 nM | 3140 nM |  |  |  |  |  | 
O=C(Nc1ccc(C2CCCCC2)cc1)c1ccc(CN2CCCCC2)c(F)c1 | 380 nM | 96.1% | 1330 nM | 71% | 382 | 1040 nM | 16600 nM | 128 | 87% | 86% | 28% | 23% |  |  |  |  |  |  |  | 
O=C(Nc1ccc(SC(F)(F)F)c(Cl)c1)c1ccc(CN2CCCCC2)cc1 | 1270 nM | 99.9% | 1610 nM | 99.8% | 5 | 1120 nM | 2400 nM | 14 | 100% | 88% | 90% | 94% |  |  | 15100 nM | 4490 nM |  |  |  | 
CC(c1ccc(C(=O)N2CC(C(C)(C)C)c3ccccc32)cc1)N1CCCCC1 (stereo not given) | 160 nM | 99.9% | 3180 nM | 92.8% | 224 | 870 nM | 6320 nM | 137 | 88% | 2% | 2% | 0% |  |  |  |  |  |  |  | 
O=C(Nc1ccc(C23CC4CC(CC(C4)C2)C3)cc1)c1ccc(CN2CCCCC2)cc1 | 35 nM | 99.4% | 380 nM | 99% | 231 | 110 nM | 1230 nM | 202 | 100% | 96% | 75% | 71% |  |  | > 100000 nM | > 100000 nM |  |  |  | 
CC(C)(C)c1ccc(NC(=O)c2ccc(CN3CCCCC3)cc2)c(C(C)(C)C)c1 | 480 nM | 99.5% | 2340 nM | 85% | 76 | 590 nM | 2000 nM | 227 | 85% | 82% | 17% | 99% |  |  | > 100000 nM | 18600 nM |  |  |  | 
CC(c1ccc(C(=O)N2CCc3cc(C(C)(C)C)ccc32)cc1)N1CCCCC1 (stereo not given) | 2050 nM | 99.8% | 3090 nM | 98.1% | 9 |  | 3380 nM | 19 | 94% | 62% | 46% | 27% |  |  | 24000 nM | 7940 nM |  |  |  | 
COC(=O)c1ccc(NC(=O)c2ccc(CN3CCCCC3)cc2)cc1 | 9860 nM | 74% | 530 nM | 90.7% | 15 | > 25000 nM |  |  | 63% | 78% | 54% | 0% |  |  |  |  | 2830 nM | 35 | < 10000 nM | < 10000 nM
CC(c1ccc(C(=O)Nc2ccc(C3CCCCC3)cc2)cc1)N1CCCCC1 (stereo not given) | 330 nM | 99.3% | 850 nM | 88.9% | 390 | 1800 nM | 5560 nM | 54 | 88% | 82% | 31% | 24% |  |  |  |  |  |  |  | 
CC1CCN(c2ccc(NC(=O)c3ccc(CN4CCOCC4)cc3)cc2C(F)(F)F)CC1 | 12 nM | 99.3% | 180 nM | 92.3% | 2090 | 310 nM | 820 nM | 58 | 100% | 89% | 64% | 75% | > 100000 nM | 4980 nM |  |  |  |  |  | 

Source: ChEMBL document CHEMBL4619772 (J Med Chem, 2020)
